Assay results published in ChEMBL document CHEMBL4266022, “Azaphilone Derivatives from the Fungus Coniella fragariae Inhibit NF-κB Activation and Reduce Tumor Cell Migration” (J Nat Prod, 2018).
The source made the active and inactive calls. No cut-off for these calls is given here.

Key:
MDA-MB-231 [1] = assay: Cytotoxicity against human MDA-MB-231 cells assessed as decrease in cell viability after 24 hrs by cellTiter-Glo reagent based assay; type: functional; details: MDA-MB-231, 24 h
Summary of the method: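 MDA-MB-231 cells (RPMI, 15% FCS, 37 °C, 5% CO2) seeded at 5600 cells/well in 384-well plates, cultured overnight, then treated 24 h. Viability by CellTiter-Glo luminescence. Positive control 5 μM staurosporine; 1% DMSO set as 100% viability.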

MDA-MB-231 [2] = assay: Inhibition of cell migration in human MDA-MB-231 cells at 10 uM after 24 hrs by wound-scratch assay; type: functional; details: MDA-MB-231, 24 h
Summary of the method: (§1)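 MDA-MB-231 cells seeded at 50 000 cells/well; scratch made after 24 h with automated wound maker. Compounds added, wound imaged every 2 h over 24 h by live-cell imager; migration into wound quantified.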

[3] = Inhibition of NF-kappaB in human MDA-MB-231 cells assessed as reduction in TNFalpha-induced NF-kappaB activation incubated with compound for 20 mins followed by TNFalpha stimulation measured after 2 hrs by luminescence assay
MDA-MB-231 [4] = assay: Cytotoxicity against human MDA-MB-231 cells assessed as decrease in cell viability at 5 uM after 24 hrs by cellTiter-Glo reagent based assay; type: functional
Summary of the method: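 MDA-MB-231 cells (RPMI, 15% FCS, 37 °C, 5% CO2) were seeded at 5600 cells/well, cultured overnight, then treated at 5 μM for 24 h. Viability was read by CellTiter-Glo luminescence and normalised to 1% DMSO as 100% viability.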

MDA-MB-231 [5] = assay: Inhibition of cell migration in human MDA-MB-231 cells at 5 uM after 24 hrs by wound-scratch assay; type: functional; summary of the method: as §1
MDA-MB-231 [6] = assay: Anti-invasive activity in human MDA-MB-231 cells assessed as inhibition of cell invasion into surrounding extracellular matrix at 10 uM after 24 hrs; type: functional; details: MDA-MB-231, 24 h
Summary of the method: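 Spheroids formed from 3000 MDA-MB-231 cells/well with 0.25% matrigel in ultralow-attachment plates (centrifuged 10 min, 1000 rpm, 4 °C), 72 h formation. Embedded in matrigel:collagen R (1:1), polymerized 1 h at 37 °C. Invasion into matrix imaged daily over 3 days, quantified by image analysis.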

| Structure (SMILES) | IC50 [3] [µM] | IC50 (MDA-MB-231 [1]) [µM] | inhibition at 10 µM (MDA-MB-231 [2]) [%] | Activity (MDA-MB-231 [4]) [%] | inhibition (MDA-MB-231 [5]) | inhibition at 5 µM (MDA-MB-231 [5]; MDA-MB-231, 24 h) [%] | inhibition at 10 µM (MDA-MB-231 [6]) [%] |
| --- | --- | --- | --- | --- | --- | --- | --- |
| CN[C@@H]1C[C@H]2O[C@@](C)([C@@H]1OC)n1c3ccccc3c3c4c(c5c6ccccc6n2c5c31)C(=O)NC4 [STAUROSPORINE] | – | – | – | 10.9 | – | – | – |
| CCCCCCCC(=O)[C@H]1C(=O)O[C@@]2(C)C(=O)C(C=O)=C3C=C(C)OC=C3[C@H]12 | > 100 | 19.6 | – | – | – | – | – |
| CCCCC/C=C/C(=O)[C@H]1C(=O)O[C@@]2(C)C(=O)C(C=O)=C3C=C(C)OC=C3[C@H]12 | 4.4 | 21.5 | 98 | – | – | 60 | 52 |

The next lines start with results.

| IC50 [3] [µM] | Structure (SMILES) | IC50 (MDA-MB-231 [1]) [µM] | inhibition at 10 µM (MDA-MB-231 [2]) [%] | Activity (MDA-MB-231 [4]) [%] | inhibition (MDA-MB-231 [5]) | inhibition at 5 µM (MDA-MB-231 [5]; MDA-MB-231, 24 h) [%] | inhibition at 10 µM (MDA-MB-231 [6]) [%] |
| --- | --- | --- | --- | --- | --- | --- | --- |
| 29.4 | CCCCC[C@H](O)CC(=O)C[C@H]1C2=COC(C)=CC2=C(C=O)C(=O)[C@]1(C)O | 79.3 | 83 | – | – | – | – |
| 37.8 | CCCCC/C=C/C(=O)C[C@H]1C2=COC(C)=CC2=C(C=O)C(=O)[C@]1(C)O | 18.6 | 78 | – | – | – | – |
| 11.3 | CCCCC[C@@H](CC(=O)C[C@H]1C2=COC(C)=CC2=C(C=O)C(=O)[C@]1(C)O)OC | 21.6 | – | – | inactive | – | – |
| 70.7 | CCCCC[C@@H](O)CC(=O)C[C@H]1C2=COC(C)=CC2=C(C=O)C(=O)[C@]1(C)O | > 100 | – | – | inactive | – | – |
| > 100 | CCCCCC(CC(=O)[C@H]1C(=O)O[C@@]2(C)C(=O)C(C=O)=C3C=C(C)OC=C3[C@H]12)OC (some centres not stated) | 21 | – | – | – | – | – |
